# Hits are enriched below; roughly 2.9% of the tested compounds scored in any of these assays.
# MEKK2wt PB1 HTS – modulators of MEK5 binding to wildtype MEKK2, primary screen, biochemical, multiplex bead flow cytometry, Alexa488-MEK5; Mitogen-activated protein kinase kinase kinase 2 (Homo sapiens), Q9Y2U5; Alexa488-MEK5 binding to MEKK2 WT; actives lie on both sides; binding response (% of control), % at 10 µM; 290,000 compounds, 1.1% hits; AID 1531, 2009; in the data active means binding response below about 67% or above about 130%
# MEKK3 PB1 HTS – modulators of MEKK3-MEK5 PB1 binding, primary screen, biochemical, wildtype MEKK3, multiplex bead flow cytometry, Alexa488-MEK5; Mitogen-activated protein kinase kinase kinase 3 (Homo sapiens), Q99759; bead-based flow cytometry, Alexa488-MEK5 binding to MEKK3; actives lie on both sides; 0 = blocked by unlabeled MEK5, 100 = vehicle; binding response (% of control), % at 10 µM; 290,000 compounds, 1.4% hits; AID 1529, 2009;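 active means binding response more than 3 SD above or below the average of its plate-row segment, actives on both sides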;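 further: Alexa488 bead fluorescence after subtracting the streptavidin-only scavenger bead signal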
# Apaf1 inhib – inhibitors of human Apaf-1 apoptosome, primary screen, biochemical, DEVD-Rh110 fluorescence, uHTS. inhibition, % at 20 µM. reconstituted apoptosome caspase-3 activity. AID 489030, 2010. Apoptotic protease-activating factor 1 (Homo sapiens), O14727. 330,000 compounds, 0.71% hits; active means inhibition of at least 40% at 20 µM;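 further: plate controls were DMSO wells for no effect and DEVD-CHO caspase inhibitor wells for full effect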
# Target sequence (O14727 whole entry, looked up): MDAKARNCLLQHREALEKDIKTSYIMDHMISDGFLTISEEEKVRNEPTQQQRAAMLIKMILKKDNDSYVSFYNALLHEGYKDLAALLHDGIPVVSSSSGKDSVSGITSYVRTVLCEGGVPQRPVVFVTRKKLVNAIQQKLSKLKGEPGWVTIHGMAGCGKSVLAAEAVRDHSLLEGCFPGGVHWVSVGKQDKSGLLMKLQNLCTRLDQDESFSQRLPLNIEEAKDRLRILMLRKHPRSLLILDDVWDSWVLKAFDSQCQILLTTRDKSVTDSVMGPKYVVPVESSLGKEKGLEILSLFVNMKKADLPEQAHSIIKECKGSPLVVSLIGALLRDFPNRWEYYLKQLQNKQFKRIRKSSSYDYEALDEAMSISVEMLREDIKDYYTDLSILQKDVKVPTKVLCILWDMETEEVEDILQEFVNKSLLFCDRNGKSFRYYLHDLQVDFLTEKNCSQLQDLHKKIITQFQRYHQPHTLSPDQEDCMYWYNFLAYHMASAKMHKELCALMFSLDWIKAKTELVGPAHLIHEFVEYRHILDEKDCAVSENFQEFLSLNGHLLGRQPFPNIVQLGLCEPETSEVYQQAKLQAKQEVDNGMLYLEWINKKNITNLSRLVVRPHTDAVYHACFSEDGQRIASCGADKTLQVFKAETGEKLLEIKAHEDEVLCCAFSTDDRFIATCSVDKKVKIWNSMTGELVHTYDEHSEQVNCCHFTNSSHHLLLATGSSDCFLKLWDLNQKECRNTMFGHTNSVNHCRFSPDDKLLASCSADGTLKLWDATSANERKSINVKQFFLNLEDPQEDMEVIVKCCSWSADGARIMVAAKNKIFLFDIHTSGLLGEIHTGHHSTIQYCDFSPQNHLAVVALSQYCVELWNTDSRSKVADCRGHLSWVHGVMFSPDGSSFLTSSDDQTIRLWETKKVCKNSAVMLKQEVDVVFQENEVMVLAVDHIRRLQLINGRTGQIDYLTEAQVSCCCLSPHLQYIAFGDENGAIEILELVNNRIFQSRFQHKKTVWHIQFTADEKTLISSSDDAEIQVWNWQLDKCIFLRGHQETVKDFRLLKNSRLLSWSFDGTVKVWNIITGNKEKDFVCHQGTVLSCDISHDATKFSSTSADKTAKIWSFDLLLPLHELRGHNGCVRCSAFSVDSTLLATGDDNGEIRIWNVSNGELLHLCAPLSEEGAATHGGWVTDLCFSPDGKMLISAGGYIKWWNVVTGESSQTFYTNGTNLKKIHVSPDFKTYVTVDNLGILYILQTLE
#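 Medium: Hepes buffer, pH 7.5 / System: biochemical Apaf-1 apoptosome reconstitution / Measured by: Rh110 fluorescence, excitation 480 nm, emission 540 nm / Times: compound with Apaf-1, dATP, procaspase-3 30 min, then 50 min reaction, room temperature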
# UBC13 inh – UBC13 polyubiquitin chain formation inhibitors, primary screen, biochemical, TR-FRET, uHTS; inhibition, % at 20 µM; AID 485273, 2010; Ubiquitin-conjugating enzyme E2 N (Homo sapiens), P61088; 330,000 compounds, 0.47% hits; in the data active means inhibition above about 45%, passing the limit was not always enough
# MEKK2 mut-MEK5 – MEK5 binding signal on mutant MEKK2 PB1, primary screen, biochemical, multiplex bead flow cytometry, Alexa488-MEK5; 290,000 compounds, 0.35% hits; percent response, % at 10 µM; AID 1530, 2009; Alexa488-MEK5 binding to MEKK2 mutant; in the data active means percent response above about 24%, passing the limit was not always enough
# MEKK2wt confirm – modulators of MEK5 binding to wildtype MEKK2, confirmation, biochemical, single concentration, multiplex bead flow cytometry | shares compounds with MEKK3 PB1 HTS | Alexa488-MEK5 binding to MEKK2 WT; actives lie on both sides | binding response (% of control), % at 10 µM | 5,900 compounds, 2.4% hits; in the data active means binding response below about 16% or above about 210%; inactive means in between
# MEKK2mut confirm – mutant MEKK2 PB1-MEK5 binding signal retest – biochemical, single concentration, multiplex bead flow cytometry, confirmation; 5,900 compounds, 2% hits; shares compounds with MEKK3 PB1 HTS; Alexa488-MEK5 binding to MEKK2 mutant; AID 1893, 2009; percent response, % at 10 µM; in the data active means percent response mostly above about 71%, no sharp cut-off; inactive means mostly below about 38%;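 further: higher means compound restores mutant binding toward wildtype level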
# MEKK3-MEK5 inh – MEKK3 wild-type PB1 binding to MEK5, inhibitors, confirmation, biochemical, bead multiplex flow cytometry, single concentration, wildtype. binding response (% of control), % at 10 µM. shares compounds with MEKK3 PB1 HTS. AID 1894, 2009. Alexa488-MEK5 binding to MEKK3; stronger effect = lower value. 5,900 compounds, 1.8% hits;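 active means binding response below 72% of control, or above a set upper limit, though filed actives all read lower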;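 further: 100% = DMSO only wells and 0% = binding blocked by excess unlabeled MEK5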
# The depositor's hits bear a star; x = not tested or not shown; [ ] = another dose, or the depositor's remark.
SMILES,MEKK2wt PB1 HTS,MEKK3 PB1 HTS,Apaf1 inhib,UBC13 inh,MEKK2 mut-MEK5,MEKK2wt confirm,MEKK2mut confirm,MEKK3-MEK5 inh
COC(=O)C1=C(c2cccc(OC)c2OC)C[C@@H]2CC[C@H]1N2C(=O)NCc1ccc(C(F)(F)F)cc1,101,100,3,11,3,x,x,x
O=C(O)c1sc2cc(Cl)ccc2c1Cl,103,109,-3,-2,17,x,x,x
COc1cccc(CNCCc2c[nH]c3ccccc23)c1OC,147*,107,-22,6,44,114,3,103
Cc1cc(OCCN2CC2)c2ccccc2n1,141*,93,7,5,15,172,51,110
CCOC(=O)C1(c2ccccc2)CCN(CCC(C#N)(c2ccccc2)c2ccccc2)CC1,136*,101,16,6,6,132,27,103
COCCCNC(=O)c1c(N)n(Cc2ccco2)c2nc3ccccc3nc12,91,90,27,-27,-9,x,x,x
O=C(c1cc(C(=O)NCc2ccc(Cl)cc2)c(=O)n(Cc2ccc(Cl)cc2)c1)c1cc(F)ccc1O,107,134*,-10,-23,0,97,-9,103
O=C(O)c1ccc(-[n+]2c(-c3ccccc3)cc(-c3ccccc3)cc2-c2ccccc2)cc1,x,x,-3,-3,x,x,x,x
C=C1C(=O)O[C@@H]2C[C@@H](C)[C@@H]3C=CC(=O)[C@@]3(C)[C@@H](OC(=O)CC(=O)O[C@H]3[C@@H]4C(=C)C(=O)O[C@@H]4C[C@@H](C)[C@@H]4C=CC(=O)[C@]43C)[C@H]12,96,94,8,-36,3,x,x,x
CC(C)C[C@H]1C(=O)N2CCC[C@H]2[C@]2(O)O[C@](NC(=O)[C@@H]3C=C4c5cccc6[nH]cc(c56)C[C@H]4N(C)C3)(C(C)C)C(=O)N12,x,x,91*,-90,x,x,x,x
CCCCn1c(C)c(C(=O)O)c2cc(OC)ccc21,85,81*[inhibitor],-6,0,-7,107,8,103
O=C1NC(=O)C(CCc2ccncc2)(Cc2ccc([N+](=O)[O-])cc2)C(=O)N1,107,140*,-11,8,0,100,2,100
Clc1cccc(CNCCc2c[nH]c3ccccc23)c1,120,104,1,12,19,x,x,x
O=C1N(c2ccccc2)C(c2cccnc2)N2CCCN12 (stereo unspecified),77,76,2,1,-24,x,x,x
CSc1ccc(C(=O)C2CCCN(Cc3cc4ccccc4[nH]3)C2)cc1 (stereo unspecified),217*,104,18,17,48,181,37,111
CCCCCn1c(=O)c(C(=O)Nc2ccccc2C)c(O)c2ccccc21,100,100,-2,5,-1,x,x,x
COP(=O)(OC)C(NC(C)=O)C(Cl)(Cl)Cl (stereo unspecified),96,99,-12,7,2,x,x,x
CCCCCCn1c(O)c(C=NCCN2CCOCC2)c(=O)[nH]c1=O,100,99,-2,-1,-4,x,x,x
COc1ccc(-c2nc3ccccc3c(=O)n2-c2ccc(OC)cc2)cc1,94,104,-2,20,-6,x,x,x
CCCOC(=O)c1ccc(-[n+]2c(-c3ccccc3)cc(-c3ccccc3)cc2-c2ccccc2)cc1,x,x,47*,27,x,x,x,x
CC(C)C(=O)NC(Oc1ccccc1Cl)C(Cl)(Cl)Cl (stereo unspecified),93,99,-2,7,-3,x,x,x
Cc1cccc(OP(N)(=O)Oc2cccc(C)c2)c1,120,132*,-3,4,29,92,-12,97
